Here are results for 18 molecules from ChEMBL document CHEMBL4622915, “Design and synthesis of C-12 dithiocarbamate andrographolide analogues as an anticancer agent” (Bioorg Med Chem Lett, 2020).

SMILES strings stand for the structures.

Holding throughout (format): functional, cell-based
Assay [1] relates to KB. As to the kind of experiment: Anticancer activity against human KB cells assessed as reduction in cell viability measured after 72 hrs by SRB assay. The procedure, abridged: (§1)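 Adherent cells seeded at 10^4 cells/well and exposed 72 h to compound at 0.1–50 μM, dissolved in DMSO (less than 0.05%). Ellipticine served as positive control. Afterwards cells washed, fixed with TCA, stained with 0.4% SRB in 1% acetic acid. Bound dye extracted and OD read at 515 nm; IC50 derived.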

In assay [2] the test system is HuCC-A1. As to the kind of experiment: Anticancer activity against human HuCCa1 cells assessed as reduction in cell viability measured after 72 hrs by SRB assay. The settings on record: HuCC-A1, 72 h. The procedure, abridged: as §1
On the technique in general: Sulforhodamine B stains cellular protein and so reports cell mass.

In assay [3] the test system is MCF7. Kind of assay: Anticancer activity against human MCF7 cells assessed as reduction in cell viability measured after 72 hrs by SRB assay. The settings on record: MCF7, 72 h. The gist of the method: as §1
Assay [4] deals with HT-29. Kind of assay: Anticancer activity against human HT-29 cells assessed as reduction in cell viability measured after 72 hrs by SRB assay. The settings on record: HT-29, 72 h. The procedure, abridged: as §1
Assay [5] can be described thus: Anticancer activity against human KKU055 cells assessed as reduction in cell viability measured after 72 hrs by SRB assay. The procedure, abridged: as §1
In assay [6] the test system is P388. Kind of assay: Anticancer activity against mouse P388 cells assessed as reduction in cell viability measured after 48 hrs by SRB assay. The settings on record: P388, 48 h. The procedure, abridged:
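Suspension cells seeded at 10^4 cells/well and exposed 48 h to compound at 0.1–50 μM, dissolved in DMSO (less than 0.05%). Ellipticine served as positive control. Then washed, TCA-fixed, stained with 0.4% SRB in 1% acetic acid. Protein-bound dye extracted and absorbance read at 515 nm; IC50 taken.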

Assay [7] in a line: Anticancer activity against human KKU-M213 cells assessed as reduction in cell viability measured after 72 hrs by SRB assay. The settings on record: KKU-M213, 72 h. The procedure, abridged: as §1
In assay [8] the test system is A549. As to the kind of experiment: Anticancer activity against human A549 cells assessed as reduction in cell viability measured after 72 hrs by SRB assay. The settings on record: A549, 72 h. The gist of the method: as §1
Assay [9] in a line: Anticancer activity against rat ASK cells assessed as reduction in cell viability measured after 72 hrs by SRB assay. The procedure, abridged: as §1

As for `C=C1CC[C@@H]2[C@](C)(COC(C)=O)[C@H](OC(C)=O)CC[C@@]2(C)[C@@H]1C[C@H](SC(=S)N1CCC(Cc2ccccc2)CC1)C1=CCOC1=O`, the IC50 in assay [1] is 33.6 µM; in assay [2], 19.7 µM; in [3] it was 5.46 µM; in assay [4] it was 15.3 µM; in assay [5], 6.42 µM; in assay [6], 4.85 µM. Also, the IC50 amounted to 6.76 µM in assay [7], 29.1 µM in assay [8] and 28.5 µM in assay [9].

Regarding `C=C1CC[C@@H]2[C@](C)(COC(C)=O)[C@H](OC(C)=O)CC[C@@]2(C)[C@@H]1C[C@H](SC(=S)N1CCN(c2ccc(O)cc2)CC1)C1=CCOC1=O`, the IC50 in [1] came out at 6 µM; in assay [2] it was 4.88 µM; in [3], 2.56 µM; in assay [4], 4.93 µM; in assay [5] it was 5.29 µM; in [6], 5.75 µM. Further, the IC50 in assay [7] was determined as 4.91 µM; in assay [8] it was 22.1 µM; in assay [9], 4.74 µM.

Regarding `C=C1CC[C@@H]2[C@](C)(COC(C)=O)[C@H](OC(C)=O)CC[C@@]2(C)[C@@H]1C[C@H](SC(=S)N1CCc2ccccc2C1c1ccccc1)C1=CCOC1=O` (some centres not stated), the IC50 in [1] is 18.1 µM; in [2], 9.39 µM; in [3] it was 5.6 µM; in assay [4] it was 9.63 µM; in assay [5], 6.44 µM; in assay [6] it was 5.33 µM. The IC50 in [7] was 6.81 µM; in assay [8], 29.8 µM; in assay [9], 23.4 µM.

Regarding `C=C1CC[C@@H]2[C@](C)(COC(C)=O)[C@H](OC(C)=O)CC[C@@]2(C)[C@@H]1C[C@H](SC(=S)N1CCc2ccccc2C1)C1=CCOC1=O`, the IC50 in assay [1] was 25 µM; in [2] it was 7.19 µM; in assay [3] it was 3.95 µM; in assay [4], 7.08 µM; in assay [5] it was 5.55 µM; in assay [6], 4.38 µM. For the same molecule, the values for the IC50 in assay [7], in [8] and in [9] were 5.59 µM, 25.1 µM and 20.1 µM, respectively.

On to `C=C1CC[C@@H]2[C@](C)(COC(C)=O)[C@H](OC(C)=O)CC[C@@]2(C)[C@@H]1C[C@H](SC(=S)N1CCN(c2ccccc2F)CC1)C1=CCOC1=O`, for which the IC50 in [1] was 18.9 µM; in assay [2] it was 8.63 µM; in [3] it was 6.05 µM; in [4] it was 7.06 µM; in [5], 9.39 µM; in assay [6], 5.74 µM. Further, the IC50 came out at 5.22 µM in [7], 27.9 µM in assay [8] and 9.53 µM in [9].

Regarding `C=C1CC[C@@H]2[C@](C)(COC(C)=O)[C@H](OC(C)=O)CC[C@@]2(C)[C@@H]1C[C@H](SC(=S)N(Cc1ccccc1)C(C)C)C1=CCOC1=O`, the IC50 came to 24.8 µM in assay [1]; 8.64 µM in assay [2]; 3.75 µM in [3]; 6.73 µM in [4]; 5.29 µM in assay [5]; 4.06 µM in assay [6]. The IC50 in assay [7] turned out to be 5.52 µM; in assay [8] it was 22.5 µM; in assay [9] it was 20.3 µM.

Turning to `C=C1CC[C@@H]2[C@](C)(COC(C)=O)[C@H](OC(C)=O)CC[C@@]2(C)[C@@H]1C/C=C1/C(=O)OC[C@H]1OC(C)=O`, the IC50 amounted to 28.1 µM in [1]; 20.1 µM in assay [2]; 7.95 µM in assay [3]; 21.6 µM in assay [4]; 5.02 µM in [5]; 6.64 µM in assay [6]. The values for the IC50 in assay [7], in assay [8] and in assay [9] were 14.8 µM, above 50 µM and 22.5 µM, respectively.

In the case of `C=C1CC[C@@H]2[C@](C)(COC(C)=O)[C@H](OC(C)=O)CC[C@@]2(C)[C@@H]1C[C@H](SC(=S)N1CCN(C(c2ccc(F)cc2)c2ccc(F)cc2)CC1)C1=CCOC1=O`, the IC50 in assay [1] was 42.5 µM; in assay [2], above 50 µM; in assay [3] it was 24.2 µM; in assay [4], above 50 µM; in assay [5], 28.3 µM; in assay [6], 14.3 µM. Further, the figures for the IC50 in assay [7], in [8] and in assay [9] were 29.2 µM, above 50 µM and above 50 µM, respectively.

For `C=C1CC[C@@H]2[C@](C)(COC(C)=O)[C@H](OC(C)=O)CC[C@@]2(C)[C@@H]1C[C@H](SC(=S)N1CCN(c2ccc(C)cc2)CC1)C1=CCOC1=O`, the IC50 is 19.4 µM in [1]; 17.5 µM in [2]; 6.06 µM in [3]; 8.29 µM in assay [4]; 14.8 µM in [5]; 5.5 µM in assay [6]. For the same molecule, the figures for the IC50 in assay [7], in assay [8] and in [9] were 6.49 µM, 27.8 µM and 28 µM, respectively.

In the case of `C=C1CC[C@@H]2[C@](C)(COC(C)=O)[C@H](OC(C)=O)CC[C@@]2(C)[C@@H]1C[C@H](SC(=S)N1CCN(C(c2ccccc2)c2ccc(Cl)cc2)CC1)C1=CCOC1=O` (some centres not stated), the half-inhibitory concentration (IC50) in assay [1] was above 50 µM; in assay [2] it was above 50 µM; in [3], 21.7 µM; in assay [4] it was above 50 µM; in assay [5] it was 27.7 µM; in assay [6], 22.6 µM. The IC50 in assay [7], in assay [8] and in assay [9] was above 50 µM in each case.

Consider `C=C1CC[C@@H]2[C@](C)(COC(C)=O)[C@H](OC(C)=O)CC[C@@]2(C)[C@@H]1C[C@H](SC(=S)N1CCN(Cc2ccc3c(c2)OCO3)CC1)C1=CCOC1=O`, for which the IC50 stood at 21.4 µM in assay [1]; 11.6 µM in [2]; 5.68 µM in [3]; 7.91 µM in [4]; 9.75 µM in [5]; 4.58 µM in [6]. Further, the IC50 came to 7.51 µM in assay [7], 29.5 µM in assay [8] and 14.9 µM in [9].

Regarding `C=C1CC[C@@H]2[C@](C)(COC(C)=O)[C@H](OC(C)=O)CC[C@@]2(C)[C@@H]1C[C@H](SC(=S)N(C)Cc1ccccc1)C1=CCOC1=O`, the IC50 in assay [1] was 25.3 µM; in assay [2], 8.63 µM; in assay [3] it was 0.59 µM; in assay [4], 6.22 µM; in [5], 1.36 µM; in [6], 2.17 µM. Moreover, the IC50 in assay [7] was found to be 4.83 µM; in [8], 6.94 µM; in assay [9], 6.92 µM.

Turning to `C=C1CC[C@@H]2[C@](C)(COC(C)=O)[C@H](OC(C)=O)CC[C@@]2(C)[C@@H]1C[C@H](SC(=S)N(CC)Cc1ccncc1)C1=CCOC1=O`, the IC50 in [1] was 17.1 µM; in [2], 7.07 µM; in assay [3] it was 2.48 µM; in [4] it was 4.29 µM; in [5], 4.05 µM; in assay [6] it was 5.85 µM. Further, the values for the IC50 in [7], in assay [8] and in assay [9] were 5.66 µM, 9.42 µM and 18 µM, respectively.

`C=C1CC[C@@H]2[C@](C)(CO)[C@H](O)CC[C@@]2(C)[C@@H]1C/C=C1/C(=O)OC[C@H]1O` [ANDROGRAPHOLIDE]: the IC50 was determined as 31.7 µM in assay [1]; 23.6 µM in assay [2]; 8.48 µM in assay [3]; 8.91 µM in assay [4]; 17.7 µM in assay [5]; 6.52 µM in assay [6]. Further, the IC50 in [7] was 9.36 µM; in assay [8] it was 32 µM; in assay [9], 34.8 µM.

In the case of `C=C1CC[C@@H]2[C@](C)(COC(C)=O)[C@H](OC(C)=O)CC[C@@]2(C)[C@@H]1C[C@H](SC(=S)N1CCN(C(c2ccccc2)c2ccccc2)CC1)C1=CCOC1=O`, the IC50 is above 50 µM in assay [1]; above 50 µM in [2]; 42.3 µM in assay [3]; above 50 µM in assay [4]; above 50 µM in assay [5]; 36.5 µM in assay [6]. The IC50 in [7], in assay [8] and in assay [9] was above 50 µM each time.

For the molecule `C=C1CC[C@@H]2[C@](C)(COC(C)=O)[C@H](OC(C)=O)CC[C@@]2(C)[C@@H]1C[C@H](SC(=S)N1CCN(Cc2ccc(Cl)cc2)CC1)C1=CCOC1=O`, the IC50 was above 50 µM in assay [1]; 21.6 µM in assay [2]; 5.56 µM in [3]; 13.7 µM in [4]; 6.22 µM in assay [5]; 4.8 µM in assay [6]. The IC50 came to 6.76 µM in assay [7], 32.8 µM in assay [8] and 26.2 µM in assay [9].

As to `Cc1c2ccncc2c(C)c2c1[nH]c1ccccc12` [ELLIPTECINE], the IC50 in assay [1] stood at 1.92 µM; in assay [2], 2.43 µM; in assay [3], 1.79 µM; in [4], 2.16 µM; in assay [5], 2.43 µM; in assay [6] it was 1.79 µM. The IC50 in assay [7] was determined as 1.81 µM; in assay [8], 2.25 µM; in assay [9], 2.19 µM.

For `C=C1CC[C@@H]2[C@](C)(COC(C)=O)[C@H](OC(C)=O)CC[C@@]2(C)[C@@H]1C[C@H](SC(=S)N1CCN(c2ncccn2)CC1)C1=CCOC1=O`, the half-maximal inhibitory concentration (IC50) stood at 6.92 µM in assay [1]; 5.73 µM in assay [2]; 0.84 µM in [3]; 4.53 µM in [4]; 5.3 µM in [5]; 4.31 µM in [6]. Besides, the IC50 in assay [7] is 5.3 µM; in assay [8], 18 µM; in assay [9] it was 7.2 µM.

A word on the IC50: it is the point on the concentration scale where inhibition reaches its midpoint.
